GASC-1 inh: human JMJD2C demethylase inhibition; Q9H3R0; GST-JMJD2C(1-420) H3K9me3 demethylation, DELFIA europium; inhibition, % at 2.35 µM; actives 0.069% (n = 330,000); AID 2099;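 active = more than half of a compound's replicate wells show inhibition beyond 50%, single wells judged on their own value; inconclusive = some, but no more than half, of replicates pass 50% inhibition; inactive = no replicate passes 50% inhibition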;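 also: signal counts dimethyl H3K9 product captured on neutravidin plate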
GAA850 FXN act: frataxin GAA850 promoter activation. HEK293 lucGAA850 FXN promoter luciferase reporter, 24 h; percent of 10 µM SAHA response. activation, % at 6 µM. actives 0.56% (n = 360,000). AID 540364;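 active = activation above the average of all compounds screened plus 3 SD, cutoff fixed separately per campaign, cut at about 7.5% in these data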
SR-BI DiI-HDL act: activators of SR-BI mediated HDL lipid uptake; CHO ldlA[mSR-BI] cells, DiI-HDL uptake fluorescence, 3 h; 100 = double the neutral-control signal; activation, % at 12.5 µM; actives 0.096% (n = 320,000); AID 504775;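 active = mean replicate activation of at least 60% and every replicate at or above 60%; inconclusive = mean or all-replicate condition met, but not both; inactive = mean below 60% and not all replicates reaching 60%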
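Material: SR-BI-overexpressing, LDLR-lacking CHO cells | Dosing: Single compound concentration, delivered by pin transfer | Probe or stimulus: Labelled HDL, 10 µg/mL | Signal: Bottom-read cell fluorescence after medium removal, ex 550/em 595 nm | Schedule: 3 h, 37 °C | Evaluation: HDL uptake via cellular fluorescence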
SR-BI HDL uptake: inhibitors of mouse SR-BI mediated HDL lipid uptake. inhibition, % at 12.5 µM. actives 0.96% (n = 320,000). ldlA[mSR-BI] CHO cells, DiI-HDL uptake fluorescence, 3 h;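 active = mean replicate inhibition of at least 70% and a set share of replicates each scoring 70 or more; inconclusive = meets just one of the two criteria; inactive = fails both criteria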
AHR activator: human AHR activation; P35869; AHR-responsive luciferase reporter cells, luminescence; activation, % at 5 µM; actives 2.5% (n = 320,000); AID 2796; in the data active = activation above about 47%
Target sequence (P35869 whole entry, looked up): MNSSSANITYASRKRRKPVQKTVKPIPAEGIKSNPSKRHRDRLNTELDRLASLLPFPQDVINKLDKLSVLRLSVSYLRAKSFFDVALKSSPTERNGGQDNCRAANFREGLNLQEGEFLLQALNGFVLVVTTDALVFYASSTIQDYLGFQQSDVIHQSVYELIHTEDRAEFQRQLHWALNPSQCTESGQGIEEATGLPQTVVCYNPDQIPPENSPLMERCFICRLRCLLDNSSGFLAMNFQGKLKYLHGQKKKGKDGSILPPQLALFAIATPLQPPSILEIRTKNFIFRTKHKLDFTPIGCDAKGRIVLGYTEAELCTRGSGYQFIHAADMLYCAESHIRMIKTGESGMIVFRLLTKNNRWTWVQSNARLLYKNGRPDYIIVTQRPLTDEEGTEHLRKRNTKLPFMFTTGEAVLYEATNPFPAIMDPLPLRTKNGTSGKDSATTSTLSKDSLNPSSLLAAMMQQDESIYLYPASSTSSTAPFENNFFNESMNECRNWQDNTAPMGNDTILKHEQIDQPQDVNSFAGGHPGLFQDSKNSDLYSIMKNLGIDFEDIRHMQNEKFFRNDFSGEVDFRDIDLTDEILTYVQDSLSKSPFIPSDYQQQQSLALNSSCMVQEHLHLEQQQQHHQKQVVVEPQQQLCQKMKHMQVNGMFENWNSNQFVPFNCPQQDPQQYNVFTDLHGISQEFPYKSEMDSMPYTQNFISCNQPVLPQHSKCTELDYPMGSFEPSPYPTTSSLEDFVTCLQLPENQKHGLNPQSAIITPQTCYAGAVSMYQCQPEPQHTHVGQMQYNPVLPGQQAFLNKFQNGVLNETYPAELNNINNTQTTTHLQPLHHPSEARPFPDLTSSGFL
Numbers stand for hits; 0 = inactive; ? = inconclusive; - = no result given. Only some compounds are listed: those with a hit (about 3.7% of all), similar ones and a draw of the others.

SMILES	GASC-1 inh	GAA850 FXN act	SR-BI DiI-HDL act	SR-BI HDL uptake	AHR activator
COc1cc(C(c2c(C(=O)O)[nH]c3ccccc23)c2c(C(=O)O)[nH]c3ccccc23)ccc1OCc1ccccc1	0	0	0	0	0
COc1ccc(CCn2c(S)nc3ccccc3c2=O)cc1	0	0	0	0	68
CCN(CCNCC(O)COc1ccccc1C(C)C)c1cccc(C)c1 (stereo not drawn)	0	0	0	0	0
CC(C)c1ccc(S(=O)(=O)N2CCN(C(=O)c3cccc(S(=O)(=O)N4CCOCC4)c3)CC2)cc1	-	0	0	0	-
Cc1ccccc1Nc1nc(N)nc(CSc2nnnn2-c2ccccc2)n1	0	0	0	0	0
Clc1ccc(C2CSc3c4ncnc-4ncn32)cc1 (stereo not drawn)	0	0	0	0	0
CC(C)CCNC(=O)Nc1ccc2c(c1)N(C)C(=O)CS2	0	0	0	0	47.3
Cc1ncc(CSc2nc3ccccc3[nH]2)c(N)n1	0	0	0	0	0
Cc1ccc2sc(NC(=O)c3cccc(N4C(=O)CCC4=O)c3)nc2c1C	?	0	0	94	0
Cc1ccc(CNC(=O)CSc2nc(=O)n3cccc(C)c3n2)cc1	0	0	0	0	0
NC(=O)c1cc(Br)cc2c3c([nH]c12)CCCC3	0	0	-	-	64
Oc1ccc(Cl)cc1C=Nc1ccc2c3c(cccc13)CC2	0	0	0	0	49
O=C(Nc1ccc(Br)cc1)c1csc(-c2ccncc2)n1	0	0	0	0	53
OCCCNc1nc(-c2ccccc2)nc2c1oc1ccccc12	0	0	0	0	50
COc1ccc(-n2nnc3c(SC(C(C)=O)C(=O)N(C)C)ncnc32)cc1 (stereo not drawn)	0	0	0	0	66
CCOC(=O)N1CCN(CC(=O)Nc2c(C(=O)OC)[nH]c3cc(C)ccc23)CC1	0	0	0	0	64.1
COc1ccc(CNC(=O)C2CCN(S(=O)(=O)c3ccc(N4CCCC4=O)cc3)CC2)cc1	-	0	-	-	-
Cc1cccc(-n2c(SCc3cc(=O)n4ccsc4n3)nc3ccccc32)c1	0	0	0	0	0
CCOC(=O)c1sc(NC(=O)c2c(CC)noc2C)nc1C	0	0	0	0	0
CN1CCN(c2nc(C#N)cc(-c3ccccc3)n2)CC1	0	0	0	0	0
CN1CCN(C(=O)c2cc3nc(-c4ccc(F)cc4)cc(C(F)(F)F)n3n2)CC1	0	0	-	-	0
COc1ccc2c(c1OC)C(=O)N(c1ccccn1)C2	0	0	0	0	52
CCCn1c(SCC(=O)NC(C)c2ccccc2)n[nH]c1=O (stereo not drawn)	0	0	0	0	0
Cn1c(Cc2nc3ccccc3n2C)nc2ccccc21	0	0	0	0	0
COc1ccc(Nc2nc(-c3cccs3)nc3ccccc23)cc1	0	0	0	75.4	0
SMILES	GASC-1 inh	GAA850 FXN act	SR-BI DiI-HDL act	SR-BI HDL uptake	AHR activator
Cc1c(C(=O)NC2CCCC2)oc2ccccc12	0	0	0	0	61
Cc1ccsc1-c1ccnc(-n2cccc2)n1	0	0	0	0	67
C/C(=N\NC(=O)c1cc(C2CC2)nc2ccccc12)c1ccc(C)s1	0	0	0	0	51
Cc1ccccc1OCC(=O)NC(=S)Nc1ccc(N2CCOCC2)c(Cl)c1	0	0	867.0	0	0
O=C(Nc1ccon1)c1cc2c(s1)CCCC2	0	0	0	0	0
COc1cc(OC)cc(C(=O)NNC(=O)c2cc3ccccc3cc2O)c1	0	0	0	113.6	-
CN1C(=O)/C(=C/c2cn(CC(=O)NCc3ccco3)c3ccccc23)NC1=S	0	-	-	-	58.4
NNC(=O)c1cccc(COc2ccc(Br)cc2)c1	0	0	0	0	0
Nc1nccc(/C=C/c2c(F)cccc2Cl)n1	0	0	0	0	0
CCOC(=O)CC(=O)Nc1ccsc1C(N)=O	0	0	0	0	0
COc1ccc(O)c(/C=N/NC(=O)c2ccc(OCc3cccc(Br)c3)cc2)c1	0	0	0	129.3	0
